Data taken from ChEMBL document CHEMBL1158358, “Synthesis, antimicrobial and cytotoxic activities of some 5-arylidene-4-thioxo-thiazolidine-2-ones” (Eur J Med Chem, 2009).
Converted amounts (≈) assume the structure as drawn.

Experiments:
Candida albicans [1] = assay: Antimicrobial activity against Candida albicans UFPEDA 1007 at 25 ug/disk after 48 hrs by disk diffusion method; assay type: functional; conditions: UFPEDA 1007, 48 h, read-out: IZ
In short: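 Preliminary screen: 6 mm paper disks bearing the agent placed on agar plates inoculated with a standardized microbial suspension. Negative control was DMSO-only disks. Inhibition zones are means of n = 3; no zone or a mean zone below 7 mm was scored as no sensitivity.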

Candida albicans [2] = assay: Antimicrobial activity against Candida albicans UFPEDA 1007 after 48 hrs by twofold serial dilution technique; assay type: functional; conditions: UFPEDA 1007, 48 h
In short: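 MIC was determined by twofold serial dilution. Bacteria were tested in plates at 10⁵ CFU/plate and read after 20 h. C. albicans was tested in tubes at 10³ CFU/tube and read after 48 h. All incubations were at 35 °C. Medium plus DMSO served as the negative control.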

HEp-2 = assay: Cytotoxicity against human Hep2 cells after 72 hrs by MTT assay; assay type: functional, cell-based; conditions: HEp-2, 72 h
In short: (§1)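 MTT antiproliferative assay. Cells were diluted to 10⁵ cells/mL in 96-well plates and preincubated for 24 h at 37 °C in humid 5% CO₂. Compounds or vincristine (reference) were then added. Formazan was dissolved and OD read at 540 nm, compared with medium-only control cells. Run in triplicate.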

NCI-H292 = assay: Cytotoxicity against human NCI-H292 cells after 72 hrs by MTT assay; assay type: functional, cell-based; conditions: NCI-H292, 72 h; in short: as §1

SMILES | zone of inhibition at 25 µg/disc (Candida albicans [1]) [mm] | MIC (Candida albicans [2]) [µg/mL] | IC50 (HEp-2) [µg/mL] | IC50 (NCI-H292) [µg/mL]
CC(=O)N1CCN(c2ccc(OCC3COC(Cn4ccnc4)(c4ccc(Cl)cc4Cl)O3)cc2)CC1 (centres undefined) [KETOCONAZOLE] | 28 | ≤ 1 |  | 
CC[C@]1(O)C[C@H]2CN(CCc3c([nH]c4ccccc34)[C@@](C(=O)OC)(c3cc4c(cc3OC)N(C=O)[C@H]3[C@@](O)(C(=O)OC)[C@H](OC(C)=O)[C@]5(CC)C=CCN6CC[C@]43[C@@H]65)C2)C1 [VINCRISTINE] |  |  | 0.003 (≈ 0.00364 µM) | 0.04 (≈ 0.0485 µM)
